Source: PubChem BioAssay
IDE inh: human IDE inhibitors in live cells, primary screen, fluorescence polarization, HEK cells, FAbetaB substrate. FAbetaB cleavage. inhibition, % at 5.59 µM. 0.41% of 320,000 active. AID 434962, 2010;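 active = percent inhibition above the average of all tested compounds plus 3 SD, set per screening campaign, cut at about 16% in these data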;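 also: IDE supplied by intact live HEK cells; FP after avidin binding of uncleaved biotin substrate so inhibition keeps polarization high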
Target sequence (P14735 whole entry, looked up): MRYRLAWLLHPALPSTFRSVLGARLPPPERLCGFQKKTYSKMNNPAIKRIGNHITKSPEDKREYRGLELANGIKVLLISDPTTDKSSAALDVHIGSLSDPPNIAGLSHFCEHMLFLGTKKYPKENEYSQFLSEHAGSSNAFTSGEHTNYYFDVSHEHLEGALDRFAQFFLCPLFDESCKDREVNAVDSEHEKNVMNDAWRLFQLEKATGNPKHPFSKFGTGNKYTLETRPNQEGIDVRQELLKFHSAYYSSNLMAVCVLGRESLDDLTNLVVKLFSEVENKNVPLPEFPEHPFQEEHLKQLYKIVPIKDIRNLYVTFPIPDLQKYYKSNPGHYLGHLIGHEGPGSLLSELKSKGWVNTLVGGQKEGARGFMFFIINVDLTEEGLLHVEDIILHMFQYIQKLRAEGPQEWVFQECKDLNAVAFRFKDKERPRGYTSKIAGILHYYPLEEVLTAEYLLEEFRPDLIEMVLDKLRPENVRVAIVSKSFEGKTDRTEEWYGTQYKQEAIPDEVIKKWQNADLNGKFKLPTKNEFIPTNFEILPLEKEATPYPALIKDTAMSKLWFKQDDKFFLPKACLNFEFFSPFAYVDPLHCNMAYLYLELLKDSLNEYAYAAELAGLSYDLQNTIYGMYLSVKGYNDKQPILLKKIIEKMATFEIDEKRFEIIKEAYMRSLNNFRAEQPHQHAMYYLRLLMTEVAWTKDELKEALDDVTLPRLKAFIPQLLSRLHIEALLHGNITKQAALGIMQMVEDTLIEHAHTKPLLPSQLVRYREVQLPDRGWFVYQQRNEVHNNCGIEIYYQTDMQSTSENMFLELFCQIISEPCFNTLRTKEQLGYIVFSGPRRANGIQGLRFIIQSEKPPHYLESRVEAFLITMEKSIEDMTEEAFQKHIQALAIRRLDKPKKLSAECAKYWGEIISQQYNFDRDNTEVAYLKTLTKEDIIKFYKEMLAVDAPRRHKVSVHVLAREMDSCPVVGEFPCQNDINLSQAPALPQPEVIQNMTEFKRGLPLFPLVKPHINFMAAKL
IDE act: human IDE activators in live cells, primary screen, fluorescence polarization, HEK cells, FAbeta-B substrate; FAbeta-B cleavage; 0% vehicle, 100% cell-free pure enzyme wells; activation, % at 5.96 µM; 0.073% of 340,000 active; AID 493087, 2011;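 active = activation above the mean of all tested compounds plus 3 SD, set per screening campaign, cut at about 17% in these data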
HDAC3 inh: HDAC3 deacetylase inhibitors, primary screen, biochemical, fluorescence, cell-free homogeneous; Histone deacetylase 3 (Homo sapiens), O15379; recombinant HDAC3, fluorogenic peptide/trypsin coupled; inhibition, % at 8.3 µM; 0.15% of 320,000 active; AID 2718, 2010; in the data active = inhibition above about 26%, passing the limit was not always enough
Tb MetRS inh: T. brucei MetRS inhibitors, primary screen, biochemical, luminescence. methionyl-tRNA synthetase (Trypanosoma brucei brucei). purified T. brucei MetRS, ATP depletion, Kinase-Glo luminescence. inhibition, % at 11.9 µM. 0.4% of 360,000 active. AID 624268, 2012;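 active = inhibition above a per-plate cutoff of the control wells' mean inhibition plus 3 SD, cut at about 5.5% in these data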
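Dosing: 11.9 µM compound single dose, 0.9% DMSO; Assay system: purified T. brucei MetRS enzyme; Measured by: Kinase-Glo luciferase luminescence reporting remaining unconsumed ATP; Schedule: 15 min plus 2 h at 25 °C.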
Efflux pump mplx: inhibitors of Candida efflux pumps in yeast, primary screen, S. cerevisiae, Nile Red, multiplex; S. cerevisiae Candida pump triplex; inhibition, % at 10 µM; AID 485275, 2010; 0.44% of 330,000 active;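 active = plate passing quality check with inhibition over a set limit, or well fluorescence over plate mean plus 4 SD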;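 also: Nile Red retained in pooled yeast measured as flow cytometry median fluorescence; higher means more Nile Red kept so more efflux inhibition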
CR mimetic SO: reduction of superoxide in aged yeast, primary screen, HTS; 0.18% of 330,000 active; S. cerevisiae aged cells, superoxide DHE fluorescence; active compounds read low; superoxide response (% of plate mean), % at 10 µM;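 active = superoxide response under a set limit, about three screen SD below normal, cut at about 65% in these data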;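 also: yeast aged for seven days with compound at 30 °C before DHE staining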
IDE cell inh cf: human IDE inhibitors in live cells, confirmation, fluorescence polarization, HEK cells, FAbetaB substrate; AID 435028, 2010; inhibition, % at 5.59 µM; shares compounds with IDE inh; 51% of 1,200 active; FAbetaB cleavage;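 active = mean inhibition across triplicate wells above the cutoff set by the earlier primary insulin-degrading enzyme screen, cut at about 16% in these data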
HEK cytotox: cytotoxicity in HEK cells, cytotoxicity control for IDE inhibitor project, cell-based, luminescence | shares compounds with IDE inh | HEK293 cytotoxicity, ATP luminescence | inhibition, % at 5.59 µM | 28% of 1,200 active | AID 449730, 2010; in the data active = inhibition above about 22%
FP fluor counter: fluorescent or optically active artefacts, dose response, artefact control for IDE inhibitor project, biochemical, fluorescence polarization; 30 tested, under 10 active; IC50, µM; shares compounds with IDE inh; FP counterscreen for fluorescent artifacts, IDE probe project; call rule not given here
Each line names hits and unclear results; the compound was inactive in the other large screens (follow-up assays come after a bar, where shown). Shown are actives, neighbours in structure and some others; about 1.4% of the full set was active somewhere.

COc1ccc(-n2c(SCC(=O)NCC3CCCO3)nc3ccccc3c2=O)cc1Cl (stereo unspecified)	none (no result: IDE inh, IDE act, HDAC3 inh, Efflux pump mplx, CR mimetic SO)
Cc1occc1C(=O)N/N=C/c1ccc(-c2ccccc2)cc1	IDE inh 16 | IDE cell inh cf inactive | HEK cytotox 65
Cc1ccc(S(=O)(=O)/N=C2/NC(=O)/C(=C/c3cc([N+](=O)[O-])ccc3O)S2)cc1	IDE inh 57.7 | IDE cell inh cf 80.0 | HEK cytotox inactive
CCCCCn1c(=O)c(C(=O)c2ccccc2)nc2ccccc21	none
O=C(CCC(=O)c1ccccc1)Nc1cccnc1	none
O=C(O)c1nn(-c2ccccc2-c2n[nH]c(=O)[nH]c2=O)c(=O)[nH]c1=O	none (no result: IDE act, Tb MetRS inh)
O=c1c(Cl)c(NCc2ccco2)cnn1C12CC3CC(CC(C3)C1)C2	none
Cc1cccc(NC(=O)c2cccc(S(=O)(=O)NCc3ccccc3)c2)n1	none
Clc1ccc2[nH]c3c(N4CCC5(CC4)OCCO5)ncnc3c2c1	IDE inh 22 (no result: IDE act, Tb MetRS inh) | IDE cell inh cf inactive | HEK cytotox 60
O=C(NCCc1nccs1)C1CCC(=O)N(CCc2ccc(Cl)cc2)C1 (stereo unspecified)	none
COc1ccc(CCNC(=O)CCOc2cc(C)ccc2C)cc1OC	none (no result: IDE inh)
CC1=C(C(=O)N2CCOCC2)CC(CC(=O)NCC2CCCCC2)C(=O)N1Cc1ccc(C(C)(C)C)cc1 (stereo unspecified)	none (no result: IDE inh, IDE act, HDAC3 inh, Efflux pump mplx, CR mimetic SO)
CCC(O)c1cnc(OCc2ccccc2)nc1OCc1ccccc1 (stereo unspecified)	none (no result: IDE inh, IDE act, HDAC3 inh, Efflux pump mplx, CR mimetic SO)
Cc1nc(-c2cccnc2)sc1C(=O)Nc1cccc(C(F)(F)F)c1	none | FP fluor counter inactive
COc1ccc(C(=O)N2CCN(C(=O)C3COc4ccccc4O3)CC2)cc1OC (stereo unspecified)	IDE inh 17 | IDE cell inh cf 16 | HEK cytotox inactive | FP fluor counter inactive
CCCCCCN1C=CC(=C/C=C(\C#N)C(=O)OCC)C=C1	IDE inh 164.9 | IDE cell inh cf 121.2 | HEK cytotox inactive
O=C(Nc1ccc(OC(F)F)c(Cl)c1)c1cccc(OC(F)F)c1	none
N#Cc1ccccc1OCC(=O)N(Cc1nnc(-c2ccccc2Cl)o1)C1CC1	none (no result: HDAC3 inh)
Cc1ccc(O)c(CNc2cnc3ccccc3c2)c1	none
COc1cc(/C=N/NC(=O)c2ccc(-c3ccccc3)cc2)cc(OC)c1OC	IDE inh 21 | IDE cell inh cf inactive | HEK cytotox inactive
COc1ccc(-c2nc(C(=O)Nc3cccc(C(F)(F)F)c3)cs2)cc1	none (no result: IDE inh, IDE act, HDAC3 inh, Tb MetRS inh, Efflux pump mplx, CR mimetic SO) | FP fluor counter inactive
COc1cccc(/C(O)=C/c2nc3ccc(C(=O)NCCc4ccc(Cl)cc4)cc3[nH]c2=O)c1	none (no result: IDE inh, HDAC3 inh, Efflux pump mplx, CR mimetic SO)
CCN(CC)c1ccc(/C=C(\C#N)C(=O)NCc2ccco2)cc1	IDE inh 90 (no result: IDE act, Tb MetRS inh) | IDE cell inh cf 52 | HEK cytotox inactive
CC(=O)Oc1c(-c2ccc(Br)o2)oc2ccccc2c1=O	IDE inh 57 | IDE cell inh cf 74 | HEK cytotox inactive
O=C(O)/C(=C\c1ccc(Br)cc1)NC(=O)c1cccs1	none
CC(=O)c1cc(NC(=O)c2ccc(Cl)cc2)c(=O)oc1/C=C/N(C)C	IDE inh 17 | IDE cell inh cf 54 | HEK cytotox inactive
CCC(C)CN1C(=O)CN(S(C)(=O)=O)CC1(C)C(=O)NCc1ccccc1 (stereo unspecified)	none (no result: IDE inh, IDE act, HDAC3 inh, Efflux pump mplx, CR mimetic SO)
c1ccc2c(c1)[nH]c1c(N3CCCC3)ncnc12	IDE inh 16 | IDE cell inh cf inactive | HEK cytotox 49
O=C(NC1CCS(=O)(=O)C1)c1cccc(Br)c1 (stereo unspecified)	none
C=CCC[C@H](Cc1ccc(F)cc1)C(=O)OC[C@@H](C)NC(=O)[C@H](CC=C)CC(=O)NCCO	none
COc1ccccc1NS(=O)(=O)c1cccc(C(=O)NNC(=O)C(C)NC(=O)c2ccco2)c1 (stereo unspecified)	none
COC(=O)[C@@]12C[C@@H](CC(=O)NCC34CC5CC(CC(C5)C3)C4)C(=O)N(CCc3ccc(OC)c(OC)c3)C1=CCC(C)(C)C2	none (no result: IDE inh, IDE act, HDAC3 inh, Efflux pump mplx, CR mimetic SO)
Cc1sc(NC(=S)NC(=O)c2ccccc2)c(C#N)c1C	none
CCCc1cc(C(=O)N2CCN(c3ccc(C(F)(F)F)cn3)CC2)sc1C	IDE inh 16 | IDE cell inh cf inactive | HEK cytotox inactive
Cc1nc(-c2ccc(F)cc2)c(CC(=O)N(C)CC(=O)Nc2cccc(F)c2)s1	none (no result: IDE inh, IDE act, HDAC3 inh, Efflux pump mplx, CR mimetic SO)
COc1cc(/C=C2\S/C(=N/S(=O)(=O)c3ccc(C)cc3)NC2=O)c([N+](=O)[O-])cc1OC	none
CCC(CC)c1nnc(NC(=O)c2cc([N+](=O)[O-])ccc2N2CCOCC2)s1	none
CN1CCN(c2ncnc3c2[nH]c2ccc(F)cc23)CC1	IDE inh 23 | IDE cell inh cf inactive | HEK cytotox inactive
O=C(COc1ccc(Cl)cc1Cl)NCc1ccncc1	none (no result: IDE inh, HDAC3 inh, Efflux pump mplx, CR mimetic SO)
O=C(Nc1cccc2ccccc12)OCc1cncs1	none
Cc1ccccc1N1C(=O)c2cccc3c(N(C)CCO)ccc(c23)C1=O	IDE inh 47 | IDE cell inh cf 68 | HEK cytotox inactive
CCOc1cccc2sc(Nc3nc4ccc(NC(C)=O)cc4s3)nc12	IDE inh 32 | IDE cell inh cf inactive | HEK cytotox 89
COC(=O)c1c(C)oc2ccc(N(C(C)=O)S(=O)(=O)c3ccccc3)cc12	none
CC(=O)Nc1ccc(C(=O)COC(=O)c2cc(C)oc2C)c(F)c1	none
Brc1ccc2[nH]c3c(N4CCc5ccccc5C4)ncnc3c2c1	IDE inh 55 (no result: IDE act, Tb MetRS inh) | IDE cell inh cf 41 | HEK cytotox 66
COc1ccc(C)cc1NC(=O)CSc1nnc(-c2ccc(OC)c(OC)c2)n1N	none
COC(=O)Cn1c(=NC(=O)c2cc(OC)cc(OC)c2)sc2cc(OC)ccc21	IDE inh 16 | IDE cell inh cf inactive | HEK cytotox inactive
O=C(NCc1ccco1)c1cccc2c1C(=O)c1ccc(N3CCC(Cc4ccccc4)CC3)cc1S2(=O)=O	IDE inh 46 | IDE cell inh cf 45 | HEK cytotox 43
